According to ChEMBL document CHEMBL4414632, “Design, Synthesis, and Biological Evaluation of Novel Indoles Targeting the Influenza PB2 Cap Binding Region” (J Med Chem, 2019):
Active and inactive are the calls of the source. The calls are words filed in the database; no cut-off is given here.

Tests used:
[1] = tested on: Influenza A virus; experiment: Antiviral activity against Influenza A virus (A/Puerto Rico/8/34(H1N1)) infected in human A549 cells assessed as reduction in virus neuraminidase level incubated for 24 hrs by fluorescence based assay; format: functional, organism-based; conditions: A/Puerto Rico/8/1934(H1N1), A549, 24 h
Method in brief: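 A549 cells, 6,000/well, seeded onto compound (nine four-fold dilutions) in Ham's F12 with 2% FBS, 1% Hepes, gentamycin, 24 h at 37°C, 5% CO2; then infected with A/Puerto Rico/8/34 at MOI 1 for further 24 h.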

[2] = Displacement of gamma-[6-aminohexyl]-GTP-biotin from Influenza A virus A/Victoria/3/1975 (H3N2) N-terminal 6His-tagged PB2 (320 to 484 residues) expressed in Escherichia coli incubated for 1 hr by TR-FRET assay
[3] = Displacement of gamma-[6-aminohexyl]-GTP-biotin from Influenza B virus B/Brisbane/60/2008 C-terminal 6His-tagged PB2 (320 to 484 residues) expressed in Escherichia coli incubated for 1 hr by TR-FRET assay
[4] = tested on: Influenza A virus; experiment: In vivo antiviral activity against Influenza A virus (A/Puerto Rico/8/34(H1N1)) infected in BALB/c mouse assessed as survival rate at 30 mg/kg, po administered bid for 10 days after 48 hrs post infection and observed for 21 days relative to control; format: functional, A/Puerto Rico/8/1934(H1N1)
[5] = biological target: Glycogen synthase kinase-3 beta (Homo sapiens) (UniProt P49841); experiment: Inhibition of GSK3beta (unknown origin) at 1 uM
[6] = Therapeutic index, ratio of CC50 for dog MDCK cells to IC50 for Influenza A virus (A/Taiwan/1/1986(H1N1)); format: toxicity; conditions: read-out: Ratio CC50/IC50
[7] = Therapeutic index, ratio of CC50 for dog MDCK cells to IC50 for Influenza A virus A/[…]/3/1975 (H3N2); format: toxicity; conditions: read-out: Ratio CC50/IC50
[8] = tested on: Influenza A virus; experiment: Antiviral activity against Influenza A virus A/[…]/3/1975 (H3N2) infected in MDCK cells assessed as reduction in virus-induced cytopathic effect by measuring ATP level incubated for 24 hrs by ATPlite luminescence assay; format: functional, organism-based
[9] = tested on: Influenza A virus; experiment: Antiviral activity against Influenza A virus (A/Taiwan/1/1986(H1N1)) infected in MDCK cells assessed as reduction in virus-induced cytopathic effect by measuring ATP level incubated for 24 hrs by ATPlite luminescence assay; format: functional, organism-based
[10] = Therapeutic index, ratio of CC50 for human A549 cells to IC50 for Influenza A virus (A/Puerto Rico/8/34(H1N1)); format: toxicity; conditions: read-out: Ratio CC50/IC50
[11] = tested on: Influenza A virus; experiment: In vivo antiviral activity against Influenza A virus (A/Puerto Rico/8/34(H1N1)) infected in BALB/c mouse assessed as survival rate at 10 mg/kg, po administered bid for 10 days after 48 hrs post infection and observed for 21 days relative to control; format: functional, A/Puerto Rico/8/1934(H1N1)

Glycogen synthase kinase-3 beta (Homo sapiens), sequence (P49841 whole entry, looked up): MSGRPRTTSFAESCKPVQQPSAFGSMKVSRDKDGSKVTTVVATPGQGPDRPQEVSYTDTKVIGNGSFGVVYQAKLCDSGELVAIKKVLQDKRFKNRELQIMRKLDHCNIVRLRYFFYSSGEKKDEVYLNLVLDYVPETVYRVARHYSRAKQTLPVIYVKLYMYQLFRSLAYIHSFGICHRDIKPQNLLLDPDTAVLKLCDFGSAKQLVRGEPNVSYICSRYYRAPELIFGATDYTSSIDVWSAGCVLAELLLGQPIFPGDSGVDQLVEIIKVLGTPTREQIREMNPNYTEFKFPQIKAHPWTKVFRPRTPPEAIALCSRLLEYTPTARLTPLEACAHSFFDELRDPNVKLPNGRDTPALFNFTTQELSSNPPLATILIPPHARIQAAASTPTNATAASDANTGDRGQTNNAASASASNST

SMILES	IC50 [1]	IC50 [2]	IC50 [3]	Activity [4]	inhibition [5]	selectivity ratio [6]	selectivity ratio [7]	IC50 [8]	IC50 [9]	selectivity ratio [10]	Activity [11]
O=C(O)[C@H]1C2CCC(CC2)[C@@H]1Nc1nc(-c2c[nH]c3c(F)cc(F)cc23)ncc1F	22 nM	120 nM	> 50000 nM	75%	inactive	–	–	–	–	–	–
NC(=O)c1nc(F)cnc1O	–	–	–	–	–	> 6	> 3	35700 nM	16800 nM	–	–
Cc1cc(F)c2[nH]cc(-c3ncc(F)c(N[C@H]4C5CCC(CC5)[C@@H]4C(=O)O)n3)c2c1	22 nM	120 nM	26000 nM	–	–	75	25	11 nM	4 nM	1490	–
CCOC(=O)C1=C[C@@H](OC(CC)CC)[C@H](NC(C)=O)[C@@H](N)C1 [OSELTAMIVIR]	31 nM	–	–	–	–	–	–	–	–	> 4130	38%
O=C(O)[C@H]1C2CCC(CC2)[C@@H]1Nc1nc(-c2c[nH]c3c(F)cc(Cl)cc23)ncc1F	53 nM	170 nM	> 50000 nM	–	–	83	28	47 nM	21 nM	> 485	–
N#Cc1cc(F)c2[nH]cc(-c3ncc(F)c(N[C@H]4C5CCC(CC5)[C@@H]4C(=O)O)n3)c2c1	43 nM	80 nM	13000 nM	–	–	97	59	19 nM	11 nM	> 612	–
